The results in this text go back to ChEMBL document CHEMBL3046780, “Syntheses and herbicidal activity of new triazolopyrimidine-2-sulfonamides as acetohydroxyacid synthase inhibitor” (Bioorg Med Chem, 2010).

pKi: −log10 of the molar value.

Test [1] has as its target T1, Acetolactate synthase, chloroplastic (Arabidopsis thaliana, UniProt P17597).
T1 sequence (P17597 whole entry): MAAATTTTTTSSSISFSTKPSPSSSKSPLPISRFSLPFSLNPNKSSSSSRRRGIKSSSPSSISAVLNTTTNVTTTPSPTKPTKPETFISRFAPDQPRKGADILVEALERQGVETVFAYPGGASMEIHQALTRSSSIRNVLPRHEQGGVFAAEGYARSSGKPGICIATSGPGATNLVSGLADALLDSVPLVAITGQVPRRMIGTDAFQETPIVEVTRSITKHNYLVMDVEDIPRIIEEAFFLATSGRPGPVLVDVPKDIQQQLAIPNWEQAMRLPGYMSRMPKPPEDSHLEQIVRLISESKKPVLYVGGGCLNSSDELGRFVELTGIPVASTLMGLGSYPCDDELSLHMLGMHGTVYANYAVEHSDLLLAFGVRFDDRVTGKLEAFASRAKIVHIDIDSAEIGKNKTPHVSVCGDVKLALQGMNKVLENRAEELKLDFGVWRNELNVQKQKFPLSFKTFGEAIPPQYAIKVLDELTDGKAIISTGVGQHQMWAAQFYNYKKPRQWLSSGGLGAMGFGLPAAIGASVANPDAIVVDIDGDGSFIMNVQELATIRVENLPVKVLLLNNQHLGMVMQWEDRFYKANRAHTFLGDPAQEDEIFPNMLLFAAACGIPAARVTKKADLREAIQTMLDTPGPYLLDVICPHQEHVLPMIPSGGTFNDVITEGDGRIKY

In the next test the test system is Poa annua. Put plainly: Post-emergence herbicidal activity against Poa annua assessed as growth inhibition at 150 g ai/ha measured 15 days post compound treatment under green house conditions. The class given is functional. Particulars: 360 h, read-out: GI. In a few lines: (§1)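 Compounds formulated as 100 g/L emulsifiable concentrate (DMF solvent, Tween-80 emulsifier), diluted with water, sprayed post-emergence on pot-grown weeds in clay soil (pH 6.5, 1.6% organic matter). Seeds sown 1-3 cm deep, grown at 15-30 °C. Dicots were treated at the 2-leaf stage and monocots at the 1-leaf stage. Untreated and DMF-treated controls were included. Injury was rated visually 15 days after treatment.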

The next test relates to Echinochloa crus-galli. Kind of test: Post-emergence herbicidal activity against Echinochloa crus-galli (barnyard grass) assessed as growth inhibition at 150 g ai/ha measured 15 days post compound treatment under green house conditions. The class given is functional. Particulars: 360 h, read-out: GI. The procedure, abridged:
as §1

The test system of the next test is Digitaria sanguinalis. Put plainly: Post-emergence herbicidal activity against Digitaria sanguinalis (hairy crabgrass) assessed as growth inhibition at 150 g ai/ha measured 15 days post compound treatment under green house conditions. It is filed as functional. Particulars: 360 h, read-out: GI. The procedure, abridged: as §1
The next test concerns Amaranthus retroflexus. Put plainly: Post-emergence herbicidal activity against Amaranthus retroflexus assessed as growth inhibition at 150 g ai/ha measured 15 days post compound treatment under green house conditions. Particulars: 360 h, read-out: GI. The class given is functional. The procedure, abridged: as §1
For another test, the system named is Brassica juncea. Kind of test: Post-emergence herbicidal activity against Brassica juncea assessed as growth inhibition at 150 g ai/ha measured 15 days post compound treatment under green house conditions. The class given is functional. Particulars: 360 h, read-out: GI. The procedure, abridged:
as §1

A further test has as its system Eclipta prostrata. Put plainly: Post-emergence herbicidal activity against Eclipta prostrata assessed as growth inhibition at 150 g ai/ha measured 15 days post compound treatment under green house conditions. The class given is functional. Particulars: 360 h, read-out: GI. In a few lines: as §1

For orientation: pKi means −log10 of the Ki, conventionally taken in molar units. For `Cc1cc2nc(S(=O)(=O)Nc3ccccc3F)nn2c(C)n1`, in test [1], the pKi is 4.56. Besides, the inhibition of growth at 150 g/ha in the test on Poa annua is < 50%; in the test on Echinochloa crus-galli, < 50%; in the test with Digitaria sanguinalis, < 50%; with Amaranthus retroflexus it was 50%; with Brassica juncea, 50%; in the test on Eclipta prostrata it was 50%.

The molecule `Cc1cc2nc(S(=O)(=O)Nc3cc(F)ccc3F)nn2c(C)n1` had a negative-log Ki (pKi) in test [1] of 4.55. The inhibition of growth at 150 g/ha in the test on Poa annua, in the test on Echinochloa crus-galli, with Digitaria sanguinalis, with Amaranthus retroflexus, in the test on Brassica juncea and with Eclipta prostrata was < 50% throughout.

In turn, `COc1ccn2nc(S(=O)(=O)Nc3ccccc3Br)nc2n1` had a pKi in test [1] of 4.65. Also, the inhibition of growth at 150 g/ha with Poa annua was < 50%; in the test on Echinochloa crus-galli, < 50%; in the test on Digitaria sanguinalis, < 50%; in the test with Amaranthus retroflexus, 50%; in the test with Brassica juncea it was ≥ 80%; with Eclipta prostrata, ≥ 80%.

Take `Cc1cc2nc(S(=O)(=O)Nc3ccc(F)c(F)c3F)nn2c(C)n1`: in test [1], the pKi is < 3.00. Also, the inhibition of growth at 150 g/ha in the test with Poa annua is < 50%; in the test with Echinochloa crus-galli it was < 50%; in the test on Digitaria sanguinalis, < 50%; in the test on Amaranthus retroflexus, < 50%; in the test on Brassica juncea it was < 50%; in the test with Eclipta prostrata it was 50%.

As to `COc1ccn2nc(S(=O)(=O)Nc3cc(F)c(F)c(F)c3)nc2n1`, the negative-log Ki (pKi) in test [1] is < 3.00. The inhibition of growth at 150 g/ha in the test on Poa annua, with Echinochloa crus-galli, in the test on Digitaria sanguinalis, in the test on Amaranthus retroflexus, with Brassica juncea and with Eclipta prostrata was < 50% throughout.

On to `Cc1nc(C(F)(F)F)cc2nc(S(=O)(=O)Nc3cc(F)ccc3F)nn12`, for which the inhibition of growth at 150 g/ha in the test with Poa annua, in the test on Echinochloa crus-galli, with Digitaria sanguinalis, with Amaranthus retroflexus, in the test with Brassica juncea and in the test on Eclipta prostrata was < 50% in each case.

As for `COc1ccn2nc(S(=O)(=O)Nc3ccc(OC(F)(F)F)cc3)nc2n1`, the pKi in test [1] is < 3.00. Moreover, the inhibition of growth at 150 g/ha in the test on Poa annua, with Echinochloa crus-galli, with Digitaria sanguinalis, with Amaranthus retroflexus, in the test on Brassica juncea and in the test with Eclipta prostrata was < 50% each time.

As for `Cc1cc2nc(S(=O)(=O)Nc3cc(Cl)ccc3C)nn2c(C)n1`, the pKi in test [1] is 5.11. Further, the inhibition of growth at 150 g/ha in the test on Poa annua was < 50%; in the test on Echinochloa crus-galli, < 50%; with Digitaria sanguinalis it was < 50%; in the test on Amaranthus retroflexus it was < 50%; with Brassica juncea, < 50%; in the test with Eclipta prostrata, 50%.

As for `Cc1cc2nc(S(=O)(=O)Nc3ccc(C(F)(F)F)cc3Cl)nn2c(C)n1`, in test [1], the pKi is 3.75. The inhibition of growth at 150 g/ha in the test with Poa annua, in the test on Echinochloa crus-galli, in the test with Digitaria sanguinalis, with Amaranthus retroflexus, with Brassica juncea and in the test with Eclipta prostrata was < 50% in each case.

In the case of `Cc1nc(C)n2nc(S(=O)(=O)Nc3ccc(C(F)(F)F)cc3)nc2c1Cl`, in test [1], the pKi was < 3.00. For the same molecule, the inhibition of growth at 150 g/ha in the test on Poa annua was < 50%; with Echinochloa crus-galli it was < 50%; in the test on Digitaria sanguinalis, < 50%; with Amaranthus retroflexus, 50%; with Brassica juncea it was < 50%; with Eclipta prostrata, 50%.

`Cc1nc(C)n2nc(S(=O)(=O)Nc3ccccc3F)nc2c1Cl` showed a pKi in test [1] of 4.59. For the same molecule, the inhibition of growth at 150 g/ha in the test with Poa annua was < 50%; in the test on Echinochloa crus-galli, < 50%; in the test with Digitaria sanguinalis, < 50%; with Amaranthus retroflexus it was 50%; in the test with Brassica juncea it was 50%; with Eclipta prostrata, 50%.

Molecule `Cc1nc(C(F)(F)F)cc2nc(S(=O)(=O)Nc3ccccc3F)nn12` showed a pKi in test [1] of 3.24. The inhibition of growth at 150 g/ha is < 50% in the test with Poa annua; < 50% in the test on Echinochloa crus-galli; < 50% in the test with Digitaria sanguinalis; 50% in the test with Amaranthus retroflexus; 50% in the test on Brassica juncea; 50% in the test on Eclipta prostrata.

For `COc1ccn2nc(S(=O)(=O)Nc3cc(F)ccc3F)nc2n1`, the pKi in test [1] was 4.27. Moreover, the inhibition of growth at 150 g/ha was < 50% in the test with Poa annua; < 50% with Echinochloa crus-galli; < 50% in the test with Digitaria sanguinalis; 50% in the test with Amaranthus retroflexus; 50% in the test on Brassica juncea; 50% in the test on Eclipta prostrata.

For the molecule `Cc1nc(C(F)(F)F)cc2nc(S(=O)(=O)Nc3ccc(F)c(F)c3F)nn12`, in test [1], the pKi is < 3.00. The inhibition of growth at 150 g/ha with Poa annua is < 50%; in the test with Echinochloa crus-galli, < 50%; with Digitaria sanguinalis, < 50%; with Amaranthus retroflexus, < 50%; with Brassica juncea it was < 50%; in the test with Eclipta prostrata, 50%.

`COc1ccn2nc(S(=O)(=O)Nc3c(F)cccc3F)nc2n1` gave a pKi in test [1] of 4.73. Further, the inhibition of growth at 150 g/ha with Echinochloa crus-galli was < 50%; in the test on Digitaria sanguinalis it was < 50%; with Amaranthus retroflexus it was ≥ 90%; in the test on Brassica juncea it was ≥ 90%; with Eclipta prostrata, ≥ 90%.

In the case of `COc1ccn2nc(S(=O)(=O)Nc3ccccc3F)nc2n1`, the pKi in test [1] was 4.59. Moreover, the inhibition of growth at 150 g/ha in the test on Poa annua was < 50%; in the test on Echinochloa crus-galli, < 50%; with Digitaria sanguinalis, < 50%; in the test on Amaranthus retroflexus, 50%; with Brassica juncea, 50%; in the test on Eclipta prostrata it was ≥ 80%.

As to `COc1ccn2nc(S(=O)(=O)Nc3ccc(Br)cc3)nc2n1`, the pKi in test [1] is < 3.00. Moreover, the inhibition of growth at 150 g/ha in the test with Poa annua, in the test on Echinochloa crus-galli, with Digitaria sanguinalis, in the test with Amaranthus retroflexus, with Brassica juncea and with Eclipta prostrata was < 50% throughout.

Consider `Cc1nc(C)n2nc(S(=O)(=O)Nc3ccc(F)c(F)c3F)nc2c1Cl`, for which the negative-log Ki (pKi) in test [1] is < 3.00. Further, the inhibition of growth at 150 g/ha in the test on Poa annua, in the test with Echinochloa crus-galli, in the test with Digitaria sanguinalis, in the test on Amaranthus retroflexus, in the test with Brassica juncea and with Eclipta prostrata was < 50% in each case.
